Laboratory results as given in ChEMBL document CHEMBL4680120, “Novel anti-Alzheimer phenol-lipoyl hybrids: Synthesis, physico-chemical characterization, and biological evaluation” (Eur J Med Chem, 2020).
≈ marks a conversion by molar mass, not a printed value. Calls of active or inactive are those of the source. The rule behind the calls is not given here.

Columns and labels:
[1] = tested on: Erythrocyte; experiment: Cytoprotective activity against H2O2-induced oxidative damage in human RBC assessed as recovery of H2O2-induced cell death at 50 to 100 uM measured after 72 hrs by MTT assay relative to control; assay type: functional; conditions: dose 50-100 µM
[2] = tested on: SH-SY5Y; experiment: Neuroprotective activity against amyloid beta (1 to 42)-induced toxicity in human SH-SY5Y cells assessed as increase in PSEN mRNA expression at IC50 measured after 48 hrs by SYBR green dye based RT-qPCR analysis; assay type: functional, cell-based
Outline: (§1)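 Differentiated SH-SY5Y cells in 6-well plates treated 48 h with Aβ1-42 (20 μM) with or without hybrid. mRNA of AD-related genes measured by RT-qPCR, normalized to β-actin. Expressed as fold change versus untreated cells. Triplicate experiments.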

[3] = tested on: Erythrocyte; experiment: Cytoprotective activity against H2O2-induced oxidative damage in human RBC assessed as recovery of H2O2-induced cell death at 50 to 100 uM measured after 72 hrs by LDH release assay relative to control; assay type: functional; conditions: dose 50-100 µM
Outline: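 Heparinised human whole blood cultured in phytohemagglutinin-containing chromosome medium and co-incubated with hybrids and H2O2 at 37C for 72 h. LDH released into the culture medium was measured with a commercial kit. Triton X-100 served as positive control, with untreated cultures as reference. Cytoprotection was expressed as viability relative to control.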

[4] = Stability in simulated intestinal fluid at pH 6.8 assessed as hydrolysis measured immediately in presence of pancreatin by HPLC analysis; assay type: ADME; conditions: simulated gi fluid
Outline: (§2)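 Incubation in simulated gastric fluid (pH 1.2, pepsin) or simulated intestinal fluid (pH 6.8, pancreatin). Aliquots deproteinized with ice-cold acetonitrile, centrifuged at 4°C and 12000 rpm for 10 min, filtered, analyzed by HPLC. RD% = (Ci − Cf)/Ci × 100. Stable if RD < 5%. Means of three experiments.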

[5] = tested on: SH-SY5Y; experiment: Neuroprotective activity against amyloid beta (1 to 42)-induced toxicity in human SH-SY5Y cells assessed as decrease in APP mRNA expression at IC50 measured after 48 hrs by SYBR green dye based RT-qPCR analysis; assay type: functional, cell-based; outline: as §1
[6] = tested on: SH-SY5Y; experiment: Neuroprotective activity against amyloid beta (1 to 42)-induced apoptosis in human SH-SY5Y cells assessed as late apoptotic cells at IC50 measured after 48 hrs by Annexin-V/Propidium iodide staining based flow cytometry (reference value: 33.72%); assay type: functional
[7] = tested on: Erythrocyte; experiment: Cytoprotective activity against H2O2-induced oxidative damage in human RBC assessed as restoration of antioxidant activity at 50 to 100 uM measured after 72 hrs by TAC assay relative to control; assay type: functional; conditions: dose 50-100 µM
[8] = tested on: SH-SY5Y; experiment: Neuroprotective activity against amyloid beta (1 to 42)-induced toxicity in human SH-SY5Y cells assessed as decrease in APH1alpha mRNA expression at IC50 measured after 48 hrs by SYBR green dye based RT-qPCR analysis; assay type: functional, cell-based; outline: as §1
[9] = tested on: SH-SY5Y; experiment: Neuroprotective activity against amyloid beta (1 to 42)-induced toxicity in human SH-SY5Y cells assessed as increase in cell viability at 1 to 250 mg/l measured after 48 hrs by LDH release assay; assay type: functional, cell-based; conditions: dose 1-250 mg/L
Outline: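 SH-SY5Y cells grown in DMEM/F12 with 10% FBS and differentiated with retinoic acid (10 μM), seeded at 1×10^4 per well and cultured 24 h. Cells were given hybrids at 1–250 mg/L with or without Aβ1-42 (20 μM) for 48 h. MTT (5 mg/mL) added for 4 h at 37°C, DMSO solubilization, read at 570/630 nm. LDH read at 450 nm. Five independent experiments.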

[10] = Stability in simulated intestinal fluid at pH 6.8 assessed as relative difference measured after 120 mins in presence of pancreatin by HPLC analysis; assay type: ADME; conditions: simulated gi fluid, pH 6.8, 2 h; outline: as §2
[11] = Solubility of compound in water by HPLC analysis; assay type: physicochemical
[12] = Stability in simulated intestinal fluid at pH 6.8 assessed as relative difference measured after 15 mins in presence of pancreatin by HPLC analysis; assay type: ADME; conditions: simulated gi fluid, pH 6.8, 0.25 h; outline: as §2
[13] = Stability in simulated intestinal fluid at pH 6.8 assessed as relative difference measured after 180 mins in presence of pancreatin by HPLC analysis; assay type: ADME; conditions: simulated gi fluid, pH 6.8, 3 h; outline: as §2
[14] = Stability in simulated intestinal fluid at pH 6.8 assessed as relative difference measured after 60 mins in presence of pancreatin by HPLC analysis; assay type: ADME; conditions: simulated gi fluid, pH 6.8, 1 h; outline: as §2
[15] = Stability in simulated intestinal fluid at pH 6.8 assessed as relative difference measured after 30 mins in presence of pancreatin by HPLC analysis; assay type: ADME; conditions: simulated gi fluid, pH 6.8, 0.5 h; outline: as §2

Compound	Activity [1] [%]	Activity [2]	Activity [3] [%]	Stabilty [4]	Activity [5]	Activity [6] [%]	Activity [7] [%]	Activity [8]	Activity [9]	fold change (FC) [10] [%]	solubility [11] [mg/mL]	fold change (FC) [12] [%]	fold change (FC) [13] [%]	fold change (FC) [14] [%]	fold change (FC) [15] [%]
O=C(CCCCC1CCSS1)NCCCCCOC(=O)Cc1ccc(O)c(O)c1 (configuration not stated)	0.5	Active	0.4	Unstable	Active	9.69	79.2	Active	Active	–	–	–	–	–	–
COc1cc(/C=C/C(=O)NCCCNC(=O)CCCCC2CCSS2)ccc1O (configuration not stated)	0.5	Active	0.4	–	Active	9.97	–	Active	Active	2.5	0.049 (≈ 112 µM)	0.54	3.46	1.04	0.86
